This note sets out measurements from ChEMBL document CHEMBL1143701, “O2-acetoxymethyl-protected diazeniumdiolate-based NSAIDs (NONO-NSAIDs): synthesis, nitric oxide release, and biological evaluation studies” (Bioorg Med Chem, 2007).

In test [1] the test system is Rattus norvegicus. The test is described as follows: Antiinflammatory activity against carrageenan-induced rat paw edema in orally dosed rat after 3 hrs. In kind it is functional. As to conditions: po, read-out: ID50 (the source's name).
For test [2], the system named is Rattus norvegicus. The test is described as follows: Gastric damage production in rat assessed as gastric ulcer index at 1.38 mmol/kg, po after 6 hrs. The class given is functional, Stomach. In outline: (§1)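 Rats fasted 24 h (water allowed), given single oral dose suspended in 1.7 mL 1% methylcellulose; vehicle controls. Killed 6 h later by CO2; stomachs opened along greater curvature and ulcer lengths scored under magnifier. Ulcer index = total ulcer length (mm) summed over stomachs divided by animals (n = 4); mean ± SEM.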

Test [3] in a line: Effect on nitric oxide release in pH 7.4 PBS buffer using sievers […]. The class given is functional. The essentials:
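Prodrug in DMSO (46 or 77 mM stock), 10 μL injected into 3 mL deoxygenated phosphate buffer pH 7.4 at 37 °C in sealed cell; NO swept by nitrogen purge to chemiluminescence analyzer calibrated with NO/He standards; mol NO/mol compound from integrated peak area; time to ~50% of theoretical NO read graphically.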

Test [4] has as its system Rattus norvegicus. The experiment in a line: Gastric damage production in rat assessed as gastric ulcer index at 1.21 mmol/kg, po after 6 hrs. The class given is functional, Stomach. In outline:
as §1

The nature of test [5]: Effect on nitric oxide release in presence of porcine liver esterase per mole using sievers […]. In kind it is functional. The essentials:
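Porcine liver esterase (10 μL of suspension in 3.2 M ammonium sulfate) in 3 mL phosphate buffer pH 8.0; 10 μL of 46 or 77 mM DMSO stock injected; NO carried by nitrogen purge to chemiluminescence analyzer, quantified against calibration curve; time to 100% theoretical NO read graphically.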

Test [6] has as its target T1, Prostaglandin G/H synthase 1 (Ovis aries, UniProt P05979).
T1 sequence (P05979 whole entry): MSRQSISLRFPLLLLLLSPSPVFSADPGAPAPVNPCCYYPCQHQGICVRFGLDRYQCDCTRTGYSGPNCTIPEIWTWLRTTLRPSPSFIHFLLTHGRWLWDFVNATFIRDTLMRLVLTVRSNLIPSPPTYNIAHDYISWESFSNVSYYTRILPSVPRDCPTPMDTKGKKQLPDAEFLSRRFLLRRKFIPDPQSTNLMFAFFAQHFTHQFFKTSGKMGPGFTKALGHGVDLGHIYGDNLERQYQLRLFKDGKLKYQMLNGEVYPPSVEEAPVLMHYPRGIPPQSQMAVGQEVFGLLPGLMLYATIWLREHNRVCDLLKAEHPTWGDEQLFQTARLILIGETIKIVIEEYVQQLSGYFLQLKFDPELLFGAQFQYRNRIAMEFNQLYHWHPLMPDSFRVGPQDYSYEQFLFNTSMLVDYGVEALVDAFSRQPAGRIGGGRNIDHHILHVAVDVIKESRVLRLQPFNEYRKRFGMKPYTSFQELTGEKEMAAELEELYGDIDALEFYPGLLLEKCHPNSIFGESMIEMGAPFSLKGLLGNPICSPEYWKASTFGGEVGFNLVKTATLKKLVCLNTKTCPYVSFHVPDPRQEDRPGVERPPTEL
The test is described as follows: Inhibition of ovine COX1 by enzyme immuno assay.

Test [7] deals with Rattus norvegicus. The experiment in a line: Gastric damage production in rat assessed as gastric ulcer index at 0.08 mmol/kg, po after 6 hrs. The class given is functional, Stomach. In outline: as §1

Consider `CC(=O)Oc1ccccc1C(=O)O` [ASPIRIN], for which the ED50 with Rattus norvegicus [1] turned out to be 714 µmol/kg. Also, the Activity with Rattus norvegicus [2] is 57.4.

For `CC(=O)OCO/N=[N+](\[O-])N(C)CCOC(=O)C(C)c1ccc(CC(C)C)cc1` (configuration not stated), the Activity in test [3] is 1.1 mol/mol; with Rattus norvegicus [4], 0; in test [5] it was 2 mol/mol. The ED50 in the test with Rattus norvegicus [1] was found to be 175 µmol/kg. In test [6], the IC50 was more than 100 µM.

As to `CC(=O)OCO/N=[N+](\[O-])N(C)CCO`, the Activity in test [3] came out at 1 mol/mol; in test [5], 2 mol/mol.

As to `CC(C)Cc1ccc(C(C)C(=O)O)cc1` (configuration not stated) [IBUPROFEN], the ED50 in the test on Rattus norvegicus [1] came to 327 µmol/kg. In addition, the Activity in the test with Rattus norvegicus [4] is listed as 45.8.

`CC(=O)OCO/N=[N+](\[O-])N(C)CCOC(=O)c1ccccc1OC(C)=O`: the figures for the Activity (in test [3]; in test [5]; in the test with Rattus norvegicus [2]) were 1 mol/mol, 2 mol/mol and 0.84, respectively. In addition, in the test on Rattus norvegicus [1], the ED50 was determined as 553 µmol/kg. The same compound registered a concentration for half-maximal inhibition (IC50) in test [6] of more than 100 µM.

`COc1ccc2c(c1)c(CC(=O)O)c(C)n2C(=O)c1ccc(Cl)cc1` [INDOMETHACIN]: the ED50 in the test on Rattus norvegicus [1] was 11.7 µmol/kg.

Turning to `COc1ccc2c(c1)c(CC(=O)OCCN(C)/[N+]([O-])=N/OCOC(C)=O)c(C)n2C(=O)c1ccc(Cl)cc1`, the Activity in test [3] was 0.9 mol/mol; in the test with Rattus norvegicus [7] it was 1.3; in test [5], 2 mol/mol. For the same compound, the ED50 with Rattus norvegicus [1] came to 20.3 µmol/kg. For the same compound, the IC50 in test [6] was more than 100 µM.
